A short description of series [1]: Stability of compound exposed to blue LED light using DCM as solvent assessed as parent compound remaining measured after 2 hrs by 31P-[1H] NMR spectroscopy. The format is physicochemical. Particulars: DCM solution exposed to blue LED light, read-out: Stabilty.
Series [2] can be described thus: Drug metabolism in TsOH assessed as tetraethyl diphosphate formation measured after 2 hrs by 31P-[1H] NMR spectroscopy.
In series [3] the test system is Brain. In words: Antioxidant activity in Swiss mouse brain cerebral tissue assessed as inhibition of SNP-induced lipid peroxidation by measuring TBARS level at 10 uM incubated for 1 hr relative to control. Details: scale not given: the % may be the effect or the level left. The series is classed as functional, tissue-based. The method in brief: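 Whole brain of male adult Swiss mice homogenized in cold 50 mM Tris-HCl pH 7.4 (1/5 w/v) and spun 2400 g, 10 min, 4 °C; supernatant S1 used. Peroxidation induced with sodium nitroprusside in the presence of compound. Then SDS 8.1%, TBA 0.8% and acetic acid/HCl pH 3.4 added, heated 95 °C for 2 h; MDA measured as marker. Trolox 10 µM as positive control. n = 3; one-way ANOVA with Tukey versus induced.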

In series [4] the test system is Brain. In words: Antioxidant activity in Swiss mouse brain cerebral tissue assessed as inhibition of sodium azide-induced reactive species production by measuring fluorescence unit at 10 uM by DCHF-DA dye based spectrofluorimetric method (reference value: 139 +/- 26.8 U). The format is functional.
Series [5] concerns Brain. In words: Antioxidant activity in Swiss mouse brain cerebral tissue assessed as inhibition of sodium azide-induced reactive species production by measuring fluorescence unit at 50 uM by DCHF-DA dye based spectrofluorimetric method (reference value: 139 +/- 26.8 U). The format is functional.
Series [6] concerns Brain. In words: Antioxidant activity in Swiss mouse brain cerebral tissue assessed as inhibition of sodium azide-induced reactive species production by measuring fluorescence unit at 100 uM by DCHF-DA dye based spectrofluorimetric method (reference value: 139 +/- 26.8 U). The series is classed as functional.
Series [7] concerns Brain. As to the kind of experiment: Antioxidant activity in Swiss mouse brain cerebral tissue assessed as inhibition of sodium azide-induced reactive species production by measuring fluorescence unit at 500 uM by DCHF-DA dye based spectrofluorimetric method (reference value: 139 +/- 26.8 U). The format is functional.
A short description of series [8]: Antioxidant activity assessed as ferric ion reducing activity by measuring absorbance at 10 uM measured after 40 mins by FRAP assay (reference value: 0.11 +/- 0.02). The series is classed as functional. The method in brief:
(§1)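 Compounds at 10–500 µM mixed with FRAP reagent (FeCl3, triazine and sodium acetate buffer pH 3.2; 10:1:1). Incubated 40 min at 37 °C in the dark; absorbance reported. Vehicle and Trolox 10 µM as controls. Mean ± SEM, n = 3; one-way ANOVA with Tukey versus vehicle.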

Series [9] is described as follows: Antioxidant activity assessed as ferric ion reducing activity by measuring absorbance at 50 uM measured after 40 mins by FRAP assay (reference value: 0.11 +/- 0.02). The format is functional. The essentials: as §1
Series [10] in a line: Antioxidant activity assessed as ferric ion reducing activity by measuring absorbance at 100 uM measured after 40 mins by FRAP assay (reference value: 0.11 +/- 0.02). The format is functional. The essentials:
as §1

A short description of series [11]: Antioxidant activity assessed as ferric ion reducing activity by measuring absorbance at 500 uM measured after 40 mins by FRAP assay (reference value: 0.11 +/- 0.02). The format is functional. The essentials: as §1
A short description of series [12]: Antioxidant activity assessed as DPPH radical scavenging activity at 10 uM incubated for 30 mins under dark condition relative to control. The format is functional. The essentials: (§2)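 Compounds at 10–500 µM mixed with ethanolic DPPH solution. Incubated 30 min at 30 °C in the dark, then absorbance read at 517 nm. Scavenging expressed as percent relative to vehicle; Trolox 10 µM as positive control. Mean ± SEM, n = 3; one-way ANOVA with Tukey.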
(The DPPH test is a chemical assay of radical scavenging.)

Series [13] in a line: Antioxidant activity assessed as DPPH radical scavenging activity at 50 uM incubated for 30 mins under dark condition relative to control. The series is classed as functional. The essentials:
as §2

The nature of series [14]: Antioxidant activity assessed as DPPH radical scavenging activity at 100 uM incubated for 30 mins under dark condition relative to control. The series is classed as functional. The method in brief: as §2
Series [15] in a line: Antioxidant activity assessed as DPPH radical scavenging activity at 500 uM incubated for 30 mins under dark condition relative to control. The series is classed as functional. The method in brief:
as §2

A short description of series [16]: Antioxidant activity assessed as ABTS radical scavenging activity at 10 uM relative to control. The series is classed as functional. The method in brief:
(§3)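 Compounds at 10–500 µM mixed with ABTS•+ solution; scavenging read as fall in absorbance at 734 nm, expressed as percent scavenging relative to vehicle. Trolox 10 µM as positive control. Mean ± SEM, n = 3; one-way ANOVA with Tukey.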

Series [17] is described as follows: Antioxidant activity assessed as ABTS radical scavenging activity at 50 uM relative to control. The format is functional. The essentials: as §3
Series [18] in a line: Antioxidant activity assessed as ABTS radical scavenging activity at 100 uM relative to control. The series is classed as functional. The essentials: as §3
Series [19] can be described thus: Ex vivo antioxidant activity in Swiss mouse assessed as inhibition of canola oil-induced lipid peroxidation in brain by measuring TBARS level at 10 mg/kg, ig measured after 30 mins (reference value: 91.91 +/- 9.38 /g). The series is classed as functional. The conditions noted are these: 0.5 h.
Series [20] is described as follows: Ex vivo antioxidant activity in Swiss mouse assessed as inhibition of canola oil-induced lipid peroxidation in liver by measuring TBARS level at 10 mg/kg, ig measured after 30 mins (reference value: 271.5 +/- 43.88 /g). The format is functional. Particulars: 0.5 h.
Series [21] in a line: Ex vivo antioxidant activity in Swiss mouse assessed as inhibition of canola oil-induced lipid peroxidation in kidney by measuring TBARS level at 10 mg/kg, ig measured after 30 mins (reference value: 438.20 +/- 27.59 /g). The format is functional. The conditions noted are these: 0.5 h.
The nature of series [22]: Ex vivo antioxidant activity in Swiss mouse assessed as inhibition of canola oil-induced glutathione peroxidase activity in brain by measuring oxidation of NADPH at 10 mg/kg, ig measured after 30 mins by spectrophotometric method (reference value: 12.8 +/- 2.28 nmol/g). The format is functional. Particulars: 0.5 h. The essentials: (§4)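 Swiss mice dosed orally at 10 mg/kg (vehicle canola oil); brain S1 prepared 30 min later. SOD measured as inhibition of epinephrine autoxidation in Na2CO3 50 mM pH 10.3 at 480 nm, one unit = 50% inhibition at 26 °C. GPx measured as NADPH decay coupled to glutathione reductase with H2O2 and GSH. Mean ± SEM, 6 mice per group; Student's t-test.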

A short description of series [23]: Ex vivo antioxidant activity in Swiss mouse assessed as inhibition of canola oil-induced superoxide dismutase activity in brain by measuring SOD activity at 10 mg/kg, ig measured after 30 mins by spectrophotometric method (reference value: 25.44 +/- 4.12 U/min). The format is functional. The conditions noted are these: 0.5 h. The method in brief:
as §4

Series [24] can be described thus: Toxicity in Swiss mouse assessed as change in plasma urea level at 10 mg/kg, ig measured after 30 mins (reference value: 90.31 +/- 0.74 mg/dl). The series is classed as organism-based. Particulars: in vivo, po, 0.5 h. The method in brief: (§5)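 Swiss mice dosed intragastrically at 10 mg/kg (control canola oil 10 mL/kg). After 30 min, blood taken by heart puncture into heparin under light isoflurane anesthesia. Plasma obtained at 200 g for 10 min, hemolyzed samples discarded. ALT, AST, urea and creatinine measured with commercial kits. 5–6 mice per group; Student's t-test.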

The nature of series [25]: Toxicity in Swiss mouse assessed as change in plasma creatinine level at 10 mg/kg, ig measured after 30 mins (reference value: 1.77 +/- 0.05 mg/dl). The series is classed as organism-based. Particulars: in vivo, po, 0.5 h. The essentials:
as §5

Series [26] can be described thus: Toxicity in Swiss mouse assessed as change in plasma AST level at 10 mg/kg, ig measured after 30 mins (reference value: 148 +/- 8.08 […]). The series is classed as organism-based. The conditions noted are these: in vivo, po, 0.5 h. The essentials: as §5
Series [27] is described as follows: Toxicity in Swiss mouse assessed as change in plasma ALT level at 10 mg/kg, ig measured after 30 mins (reference value: 110.90 +/- 12.4 IU/L). The format is organism-based. The conditions noted are these: in vivo, po, 0.5 h. The method in brief: as §5

Turning to `CCOP(=O)(OCC)[Te]c1ccccc1`, the remaining at 2 h in series [1] was found to be 20%. Also, the Drug metabolism result in series [2] is reported as “Metabolite detected”.

Consider `COP(=O)(OC)[Se]c1ccc(C)cc1`, for which the Activity is 73% in the series on Brain [3]; 70.3 U with Brain [4]; 84.9 U in the series on Brain [5]; 70.1 U with Brain [6]; 62.7 U with Brain [7]; 0.14 in series [8]. For the same compound, the Activity stood at 0.17 in series [9]; 0.17 in [10]; 0.29 in series [11]; 12.2% in series [12]; 6.83% in series [13]; 9.87% in [14]. The Activity in [15] was 3.62%; in [16] it was 11.5%; in [17] it was 12.5%; in [18], 29.9%; in series [19], 54.79 g⁻¹; in [20], 199.9 g⁻¹. Further, the Activity in [21] is 455.4 g⁻¹; in [22], 7.48 nmol/g; in [23], 7.37 U/min; in [24] it was 80.24 mg/dL; in [25], 1.96 mg/dL; in series [26] it was 147.4 IU/L. The Activity in series [27] is 119 IU/L.
